Consider two compounds from ChEMBL document CHEMBL4622936, “Discovery of the potent non-steroidal glucocorticoid receptor modulator BAY 1003803 as clinical candidate” (Bioorg Med Chem Lett, 2020).

In data set [1] the test system is THP-1. The data set is described as follows: Immunomodulatory activity in human THP1 cells assessed as reduction in LPS-induced IL-8 production relative to control. The format is functional.
Data set [2] concerns THP-1. Description: Immunomodulatory activity in human THP1 cells assessed as reduction in LPS-induced IL-8 production. The format is functional, cell-based. Summed up: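 Human promyeloid THP-1 cells were stimulated with lipopolysaccharide to induce IL-8 synthesis, and inhibition of IL-8 production by the test compound was measured.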
The nature of data set [3]: Apparent permeability from apical to basolateral side in human Caco2 cells. The format is ADME, cell-based. The settings on record: Caco-2. Summed up: (§1)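 Caco-2 monolayers. Apparent permeability (Papp) was measured from the apical to the basolateral compartment and also in the reverse direction. Efflux ratio is Papp B→A divided by Papp A→B.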
For orientation: Caco-2 monolayers are a common model of the intestinal barrier.

Data set [4] in a line: Clearance in female Wistar rat blood at 5 mg/kg, iv. The format is ADME, organism-based. The note with it: whole blood.
Data set [5] has as its system PBMC. The data set is described as follows: Inhibition of PHA-induced IL2 release in human PBMC cells relative to control. In kind it is functional.
The nature of data set [6]: Drug metabolism in rat Hepatocyte assessed as demethylation product M-4 formation. In kind it is ADME, cell-based. The note with it: hepatocytes.
The nature of data set [7]: Efflux ratio of apparent permeability from apical to basolateral side in human Caco2 cells. The note with it: Caco-2. In kind it is ADME, cell-based. An outline of the steps:
as §1

Data set [8] can be described thus: Clearance in female Wistar rat plasma at 5 mg/kg, iv. In kind it is ADME, organism-based.
Data set [9] is described as follows: Drug metabolism in dog Hepatocyte assessed as demethylation product M-4 formation. The format is ADME, cell-based, Canis lupus familiaris. The note with it: hepatocytes.
The test system of data set [10] is PBMC. The data set is described as follows: Inhibition of LPS-induced IL12p40 release in human PBMC cells relative to control. The format is functional.
The subject of data set [11] is PBMC. The data set is described as follows: Inhibition of PHA-induced IFNgamma release in human PBMC cells relative to control. The format is functional.
Data set [12] can be described thus: Drug metabolism in rat Hepatocyte assessed as demethylation product M-3 formation. In kind it is ADME, cell-based. The settings on record: hepatocytes.
Data set [13] is described as follows: Clearance in female Beagle dog plasma at 1 mg/kg, iv. The format is ADME, organism-based, Canis lupus familiaris.
Data set [14] can be described thus: Inhibition of collagenase (unknown origin) transfected in human HeLa cells by luciferase reporter gene assay. In kind it is cell-based.
The nature of data set [15]: Metabolic stability in human Hepatocyte assessed as intrinsic clearance. The format is ADME, cell-based. The settings on record: hepatocytes, read-out: CLH (converted).
Data set [16] can be described thus: Drug metabolism in rat Hepatocyte assessed as demethylation product M-2 formation. In kind it is ADME, cell-based. The note with it: hepatocytes.
The nature of data set [17]: Terminal half life in female Wistar rat blood at 5 mg/kg, iv. The settings on record: whole blood, read-out: beta t1/2 (converted). The format is ADME, organism-based.
Data set [18] can be described thus: Volume of distribution at steady state in female Beagle dog blood at 1 mg/kg, iv. In kind it is ADME, organism-based, Canis lupus familiaris. The note with it: whole blood, read-out: Vdss.
Data set [19] is described as follows: Drug metabolism in human Hepatocyte assessed as demethylation product M-4 formation. The format is ADME, cell-based. The note with it: hepatocytes.
Data set [20] deals with PBMC. The data set is described as follows: Inhibition of PHA-induced IL4 release in human PBMC cells. The format is functional, cell-based. Summed up: (§2)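 Primary human peripheral blood mononuclear cells were stimulated with LPS (IL-12p40, TNFα) or PHA (IFNγ, IL-2, IL-4). Cytokine release was measured with test compound, and clobetasol and dexamethasone were run in parallel as reference glucocorticoids.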

Data set [21] can be described thus: Terminal half life in female Beagle dog blood at 1 mg/kg, iv. The format is ADME, organism-based, Canis lupus familiaris. The note with it: whole blood, read-out: beta t1/2 (converted).
Data set [22] is described as follows: Lipophilicity, logP of compound. In kind it is physicochemical. The note with it: octanol/water.
The nature of data set [23]: Drug metabolism in rat Hepatocyte assessed as demethylation product M-1 formation. The format is ADME, cell-based. The note with it: hepatocytes.
The test system of data set [24] is PBMC. The data set is described as follows: Inhibition of LPS-induced TNFalpha release in human PBMC cells relative to control. In kind it is functional.
Data set [25] concerns PBMC. The data set is described as follows: Inhibition of LPS-induced IL12p40 release in human PBMC cells. The format is functional, cell-based. An outline of the steps:
as §2

For data set [26], the system named is HeLa. The data set is described as follows: Inhibition of collagenase (unknown origin) transfected in human HeLa cells by luciferase reporter gene assay relative to control. In kind it is cell-based.
A short description of data set [27]: Drug metabolism in human Hepatocyte assessed as demethylation product M-5 formation. In kind it is ADME, cell-based. The note with it: hepatocytes.
Data set [28] is described as follows: Volume of distribution at steady state in female Wistar rat blood at 5 mg/kg, iv. In kind it is ADME, organism-based. The note with it: whole blood, read-out: Vdss.
Data set [29] concerns PBMC. The data set is described as follows: Inhibition of PHA-induced IFNgamma release in human PBMC cells. The format is functional, cell-based. An outline of the steps:
as §2

Data set [30] is described as follows: Drug metabolism in dog Hepatocyte assessed as demethylation product M-1 formation. In kind it is ADME, cell-based, Canis lupus familiaris. The note with it: hepatocytes.
Data set [31] is described as follows: Metabolic stability in dog Hepatocyte assessed as intrinsic clearance. In kind it is ADME, cell-based, Canis lupus familiaris. The settings on record: hepatocytes, read-out: CLH (converted).
Data set [32] in a line: Clearance in female Beagle dog blood at 1 mg/kg, iv. The format is ADME, organism-based, Canis lupus familiaris. The settings on record: whole blood.
The test system of data set [33] is PBMC. Description: Inhibition of PHA-induced IL4 release in human PBMC cells relative to control. In kind it is functional.
A short description of data set [34]: Metabolic stability in rat Hepatocyte assessed as intrinsic clearance. The settings on record: hepatocytes, read-out: CLH (converted). In kind it is ADME, cell-based.
Data set [35] in a line: Drug metabolism in human Hepatocyte assessed as demethylation product M-1 formation. In kind it is ADME, cell-based. The note with it: hepatocytes.
Data set [36] relates to PBMC. The data set is described as follows: Inhibition of LPS-induced TNFalpha release in human PBMC cells. In kind it is functional, cell-based. An outline of the steps:
as §2

The test system of data set [37] is PBMC. Description: Inhibition of PHA-induced IL2 release in human PBMC cells. The format is functional, cell-based. Summed up:
as §2

Data set [38] is described as follows: Terminal half life in male Wistar rat blood at 1 mg/kg, iv. The format is ADME, organism-based. The settings on record: whole blood, read-out: beta t1/2 (converted).
A short description of data set [39]: Clearance in male Wistar rat plasma at 1 mg/kg, iv. The format is ADME, organism-based.
Data set [40] can be described thus: Volume of distribution at steady state in male Wistar rat blood at 1 mg/kg, iv. The format is ADME, organism-based. The settings on record: whole blood, read-out: Vdss.
Data set [41] can be described thus: Clearance in male Wistar rat blood at 1 mg/kg, iv. The format is ADME, organism-based. The note with it: whole blood.

In general, Emax refers to the size of the effect at its maximum, as opposed to the concentration needed. Usually IC50 stands for the concentration needed to halve the response being measured. In general, Papp A→B refers to how fast a substance crosses the layer from the apical side. A word on the clearance: it is the volume of plasma or blood freed of the substance per unit of time. Low readings indicate inefficient removal, high ones efficient removal. The efflux ratio is a quotient of directional permeabilities that is used to spot active efflux. Usually EC50 stands for the concentration needed to bring the measured effect to its halfway point. A lower EC50 goes with higher potency in that assay. In general, logP refers to a log measure of how a compound divides between an organic and an aqueous phase. Lower therefore signals a more hydrophilic compound. Consider `COC[C@@](O)([C@@H](Nc1cc(F)cc2[nH]c(=O)ccc12)c1ccc(OC)c(F)c1Cl)C(F)(F)F`, for which the Emax in data set [1] amounted to 95%; in [26] it was 85%. Further, the IC50 in data set [2] is 0.398 nM; in [20] it was 0.42 nM; in [25] it was 0.75 nM; in [29] it was 0.7 nM; in data set [36] it was 0.92 nM; in data set [37], 0.88 nM. Besides, the apparent permeability from apical to basolateral (Papp A→B) in [3] was 1.9 ×10⁻⁶ cm/s. The clearance was 60 mL/min/kg in data set [4], 50 mL/min/kg in data set [8], 20 mL/min/kg in [13] and 20 mL/min/kg in [32]. Besides, the Efficacy in [5] was determined as 95%; in [10], 96%; in data set [11], 96%; in [24] it was 98%; in data set [33], 99%. Moreover, the Drug metabolism entry in [6] was “Metabolite_Detected”; in data set [9], “Metabolite_Notdetected”; in data set [12], “Metabolite_Detected”; in data set [16] it was “Metabolite_Detected”; in data set [19], “Metabolite_Detected”; in [23], “Metabolite_Detected”. The Drug metabolism result in data set [27], in data set [30] and in data set [35] was “Metabolite_Detected” each time. In addition, in data set [7], the efflux ratio amounted to 0.5. In data set [14], it took 0.794 nM to reach a half-maximal effect (EC50). Also, the values for the CLint scaled in [15], in data set [31] and in data set [34] were 15.7 mL/min/kg, 21.7 mL/min/kg and 12 mL/min/kg, respectively. Also, the half-life is 1.9 h in data set [17] and 1.3 h in data set [21]. Besides, the figures for the Vd in [18] and in data set [28] were 2.1 L/kg and 7 L/kg, respectively. Besides, the logP in [22] is 3.3.

Turning to `COc1ccc([C@H](Nc2cc(F)cc3[nH]c(=O)ccc23)[C@](O)(CO)C(F)(F)F)c(Cl)c1F`, the maximum response (Emax) in [1] turned out to be 92%; in data set [26] it was 88%. For the same compound, the IC50 in data set [2] was 0.631 nM. Moreover, the half-life in data set [38] is 2.9 h. The same compound showed a half-maximal effective concentration (EC50) in data set [14] of 1 nM. This compound also came in with a logP in data set [22] of 2.4. In addition, the clearance is 113 mL/min/kg in [39] and 100 mL/min/kg in [41]. Besides, in data set [40], the Vd came out at 18 L/kg.
